Experimental data: ChEMBL document CHEMBL1629555, “Antimalarial activity of phenylthiazolyl-bearing hydroxamate-based histone deacetylase inhibitors” (Antimicrob Agents Chemother, 2008)
The source made the active and inactive calls. The rule behind the calls is not given here.

Key:
[1] = test system: Mus musculus; experiment: Toxicity in Plasmodium berghei-infected mouse assessed as mortality at single dose of 40 mg/kg/day, po for 3 days; format: organism-based; parameters: route oral; conditions: in vivo, 72 h
[2] = test system: Plasmodium falciparum; experiment: Antimicrobial activity against Plasmodium falciparum W2 at […] in presence of azithromycin; format: functional
Outline: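 In vitro fixed-ratio isobologram using a SYBR green I fluorescence assay. […] IC50s were standardized and FIC50 and ΣFIC50 calculated by the Berenbaum method. Reported as the average ΣFIC across dilutions or the average maximum ΣFIC, from at least 2 experiments.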

[3] = test system: Plasmodium berghei; experiment: Antimalarial activity against Plasmodium berghei infected in mouse assessed as effect on cure rate at 52 mg/kg/day for 3 days measured on day 6 in presence of 64 mg/kg/day chloroquine; format: functional, organism-based
Outline: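 Mice were infected ip with 10^6 P. berghei-parasitized erythrocytes. The compound was given orally once daily on days 3, 4 and 5 post-infection in hydroxyethylcellulose-Tween 20 vehicle, alone or together with chloroquine, with 5 mice per dose group. Parasitemia (%) was read on days 3 and 6, and cures were counted as animals cured out of 5.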

[4] = test system: Plasmodium berghei; experiment: Antimalarial activity against Plasmodium berghei infected in mouse assessed as effect on cure rate at 3.2 mg/kg/day for 3 days measured on day 6 in presence of 4 mg/kg/day chloroquine (reference value: 37%); format: functional, organism-based
[5] = test system: Plasmodium berghei; experiment: Antimalarial activity against Plasmodium berghei infected in mouse assessed as effect on cure rate at 130 mg/kg/day, sc for 3 days; format: functional, organism-based
Outline: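 Mice were infected ip with 10^6 P. berghei-parasitized erythrocytes. The compound was given in hydroxyethylcellulose-Tween 20 vehicle, 5 mice per group, starting on day 3 post-infection. Regimens were once-daily or split daily oral doses over 3 days, subcutaneous dosing, or dosing over 7 days. Read-outs were posttreatment parasitemia on day 6 as a fraction of controls and the number of mice cured.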

## Nc1cccc(-c2csc(NC(=O)CCCCCCC(=O)NO)n2)c1
[1]
  Activity: Non-toxic
[2]
  fractional inhibitory concentration index (FICI): 1.5
[3]
  Activity: inactive
[4]
  Activity: inactive
[5]
  Activity: inactive
